Test results reported in ChEMBL document CHEMBL1140697, “Synthesis and evaluation in monkey of two sensitive 11C-labeled aryloxyanilide ligands for imaging brain peripheral benzodiazepine receptors in vivo” (J Med Chem, 2008).

How the values were obtained:
[1] = Biodistribution in rhesus monkey plasma free fraction of blood; assay type: ADME, organism-based, Macaca mulatta
Plasma [2] = assay: Drug level in rhesus monkey plasma; assay type: ADME, cell-free, Macaca mulatta
Translocator protein [3] = molecular target: Translocator protein (Rattus norvegicus, UniProt P16257); assay: Binding affinity to PBR in Sprague-Dawley rat mitochondrial tissue
[4] = Binding affinity to PBR in rhesus monkey mitochondrial tissue; parameters: species or system Macaca mulatta
In short: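 Mitochondrial fractions (rat, rhesus monkey or human) were incubated with [³H]PK 11195 (0.38 nM final) and eight test-ligand concentrations for 2 h at 4 °C. Samples were filtered on PEI-presoaked GF/B filters, washed with ice-cold buffer and counted. Nonspecific binding was taken at the top inhibitor level (0.1–0.3 µM). Triplicate curves were run in two independent experiments. IC₅₀ was converted to K_i by Cheng–Prusoff, using K_D from homologous PK 11195 displacement.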

Translocator protein [5] = molecular target: Translocator protein (Homo sapiens, UniProt P30536); assay: Binding affinity to PBR in human mitochondrial tissue
[6] = Stability in monkey whole blood >30 mins; assay type: ADME, tissue-based, Macaca mulatta; details: rhesus monkey, read-out: Stability
In short: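 The radioligand was incubated with monkey blood for >30 min. Radioactivity extracted from the plasma was analysed by radio-HPLC to give the percentage of unchanged radioligand, reported as mean ± SD.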

[7] = Stability in sodium phosphate buffer at pH 7.4 after 2.5 hrs; assay type: physicochemical; details: read-out: Stability
In short: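 Radioligand stored in 0.15 M sodium phosphate buffer, pH 7.4, for 2.5 h; radiochemical stability measured by radio-HPLC as percent of radioactivity remaining as unchanged radioligand; n = 4.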

Plasma [8] = assay: Biodistribution in rat plasma at 1.43 mCi, iv after 30 mins; assay type: ADME, organism-based; details: in vivo, 0.5 h
In short: (§1)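 Rats received the ¹¹C-radioligand iv with varying carrier mass (µg/kg) and were sampled 30 min later. Plasma and brain homogenate were extracted into acetonitrile and analysed by reverse-phase radio-HPLC (C18; MeOH/H₂O/Et₃N, 1.5 mL/min), reporting % radioactivity as unchanged radioligand. Extraction recovery was recorded. Replicate HPLC analyses were run on one sample per rat.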

Plasma [9] = assay: Drug level in rhesus monkey plasma assessed as cell distribution; assay type: ADME, cell-free, Macaca mulatta
[10] = Lipophilicity, log D of the compound; assay type: physicochemical; details: octanol/water
In short: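 The ¹¹C-ligand (~300 µCi) in saline with 5% ethanol was mixed with sodium phosphate buffer (0.15 M, pH 7.4). Six 1 mL aliquots were each vortexed 1 min with buffer-pre-equilibrated n-octanol, centrifuged 1 min, and 200 µL of each phase was γ-counted. Aqueous counts were corrected by radio-HPLC for the unchanged fraction. LogD = log(cpm octanol/corrected cpm aqueous); mean ± SD of six determinations.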

[11] = molecular target: Kappa-type opioid receptor (Homo sapiens, UniProt P41145); assay: Binding affinity to kappa opioid receptor
[12] = molecular target: GABA A receptor alpha-2/beta-2/gamma-2 (Homo sapiens, UniProt P18507+P47869+P47870); assay: Binding affinity to GABA alpha-2-beta-2-gamma-2 receptor; assay type: protein-complex assay
In short: (§2)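 K_i values at central benzodiazepine (GABA_A) receptor subtypes were determined in radioligand binding assays within the NIMH PDSP screen.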

[13] = molecular target: GABA A receptor alpha-1/beta-1/gamma-2 (Homo sapiens, UniProt P14867+P18505+P18507); assay: Binding affinity to GABA alpha-1-beta-1-gamma-2 receptor; assay type: protein-complex assay; in short: as §2
[14] = molecular target: GABA A receptor alpha-5/beta-3/gamma-2 (Rattus norvegicus, UniProt P18508+P19969+P63079); assay: Binding affinity to GABA alpha-5-beta-2-gamma-2 receptor; assay type: protein-complex assay, Homo sapiens; in short: as §2
[15] = molecular target: GABA A receptor alpha-6/beta-2/gamma-2 (Homo sapiens, UniProt P18507+P47870+Q16445); assay: Binding affinity to GABA alpha-6-beta-2-gamma-2 receptor; assay type: protein-complex assay; in short: as §2
[16] = Stability in Sprague-Dawley rat brain after 2 hrs; assay type: ADME, tissue-based; details: read-out: Stability
In short: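 The radioligand was incubated with rat brain homogenate in saline for 2 h at 37 °C. The percentage of unchanged radioligand was then determined by radio-HPLC.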

Plasma [17] = assay: Biodistribution in rat plasma at 0.472 mCi, iv after 30 mins; assay type: ADME, organism-based; details: in vivo, 0.5 h; in short: as §1
Plasma [18] = assay: Biodistribution in rat plasma at 2.34 mCi, iv after 30 mins; assay type: ADME, organism-based; details: in vivo, 0.5 h; in short: as §1
Rattus norvegicus = assay: Biodistribution in rat urine at 2.34 mCi, iv after 30 mins; assay type: ADME, organism-based; details: in vivo, 0.5 h
Brain = assay: Biodistribution in rat brain at 0.472 mCi, iv after 30 mins; assay type: ADME, organism-based; details: in vivo, 0.5 h
[19] = molecular target: Sodium-dependent serotonin transporter (Homo sapiens) (UniProt P31645); assay: Binding affinity to SERT receptor at 10 uM; details: tested as the 11C-labelled form
In short: (§3)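 Run through the NIMH Psychoactive Drug Screening Program (PDSP) broad receptor screen. The test ligand was used at 10 µM, and the read-out was percent displacement of the reference radioligand from each site.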

[20] = molecular target: Sodium-dependent dopamine transporter (Homo sapiens) (UniProt Q01959); assay: Binding affinity to DAT receptor at 10 uM; details: tested as the 11C-labelled form; in short: as §3
[21] = molecular target: Sodium-dependent noradrenaline transporter (Homo sapiens) (UniProt P23975); assay: Binding affinity to NET receptor at 10 uM; details: tested as the 11C-labelled form; in short: as §3
[22] = molecular target: 5-hydroxytryptamine receptor 1A (Homo sapiens) (UniProt P08908); assay: Binding affinity to 5HT1A at 10 uM; details: tested as the 11C-labelled form; in short: as §3
[23] = molecular target: 5-hydroxytryptamine receptor 1B (Homo sapiens) (UniProt P28222); assay: Binding affinity to 5HT1B at 10 uM; details: tested as the 11C-labelled form; in short: as §3
[24] = molecular target: 5-hydroxytryptamine receptor 1D (Homo sapiens) (UniProt P28221); assay: Binding affinity to 5HT1D at 10 uM; details: tested as the 11C-labelled form; in short: as §3
[25] = molecular target: 5-hydroxytryptamine receptor 1E (Homo sapiens) (UniProt P28566); assay: Binding affinity to 5HT1E at 10 uM; details: tested as the 11C-labelled form; in short: as §3
[26] = molecular target: 5-hydroxytryptamine receptor 2A (Homo sapiens) (UniProt P28223); assay: Binding affinity to 5HT2A at 10 uM; details: tested as the 11C-labelled form; in short: as §3
[27] = molecular target: 5-hydroxytryptamine receptor 2B (Homo sapiens) (UniProt P41595); assay: Binding affinity to 5HT2B at 10 uM; details: tested as the 11C-labelled form; in short: as §3
[28] = molecular target: 5-hydroxytryptamine receptor 2C (Homo sapiens) (UniProt P28335); assay: Binding affinity to 5HT2C at 10 uM; details: tested as the 11C-labelled form; in short: as §3
[29] = molecular target: 5-hydroxytryptamine receptor 3A (Homo sapiens) (UniProt P46098); assay: Binding affinity to 5HT3 at 10 uM; details: tested as the 11C-labelled form; in short: as §3
[30] = molecular target: 5-hydroxytryptamine receptor 5A (Homo sapiens) (UniProt P47898); assay: Binding affinity to 5HT5A at 10 uM; details: tested as the 11C-labelled form; in short: as §3
[31] = molecular target: 5-hydroxytryptamine receptor 6 (Homo sapiens) (UniProt P50406); assay: Binding affinity to 5HT6 at 10 uM; details: tested as the 11C-labelled form; in short: as §3
[32] = molecular target: 5-hydroxytryptamine receptor 7 (Homo sapiens) (UniProt P34969); assay: Binding affinity to 5HT7 at 10 uM; details: tested as the 11C-labelled form; in short: as §3
[33] = molecular target: Alpha-1A adrenergic receptor (Homo sapiens) (UniProt P35348); assay: Binding affinity to adrenergic alpha-1A at 10 uM; details: tested as the 11C-labelled form; in short: as §3
[34] = molecular target: Alpha-1B adrenergic receptor (Homo sapiens) (UniProt P35368); assay: Binding affinity to adrenergic alpha-1B at 10 uM; details: tested as the 11C-labelled form; in short: as §3
[35] = molecular target: Beta-1 adrenergic receptor (Homo sapiens) (UniProt P08588); assay: Binding affinity to adrenergic […] at 10 uM; details: tested as the 11C-labelled form; in short: as §3
[36] = molecular target: Beta-2 adrenergic receptor (Homo sapiens) (UniProt P07550); assay: Binding affinity to adrenergic beta-2 at 10 uM; details: tested as the 11C-labelled form; in short: as §3
[37] = molecular target: Beta-3 adrenergic receptor (Homo sapiens) (UniProt P13945); assay: Binding affinity to adrenergic beta-3 at 10 uM; details: tested as the 11C-labelled form; in short: as §3
[38] = molecular target: D(1A) dopamine receptor (Homo sapiens) (UniProt P21728); assay: Binding affinity to dopamine receptor D1 at 10 uM; details: tested as the 11C-labelled form; in short: as §3
[39] = molecular target: D(2) dopamine receptor (Homo sapiens) (UniProt P14416); assay: Binding affinity to dopamine receptor D2 at 10 uM; details: tested as the 11C-labelled form; in short: as §3
[40] = molecular target: D(3) dopamine receptor (Homo sapiens) (UniProt P35462); assay: Binding affinity to dopamine receptor D3 at 10 uM; details: tested as the 11C-labelled form; in short: as §3
[41] = molecular target: D(4) dopamine receptor (Homo sapiens) (UniProt P21917); assay: Binding affinity to dopamine receptor D4 at 10 uM; details: tested as the 11C-labelled form; in short: as §3
[42] = molecular target: Histamine H1 receptor (Homo sapiens) (UniProt P35367); assay: Binding affinity to histamine H1 receptor at 10 uM; details: tested as the 11C-labelled form; in short: as §3
[43] = molecular target: Histamine H2 receptor (Homo sapiens) (UniProt P25021); assay: Binding affinity to histamine H2 receptor at 10 uM; details: tested as the 11C-labelled form; in short: as §3
[44] = molecular target: Histamine H4 receptor (Homo sapiens) (UniProt Q9H3N8); assay: Binding affinity to histamine H4 receptor at 10 uM; details: tested as the 11C-labelled form; in short: as §3
[45] = molecular target: Histamine H3 receptor (Homo sapiens) (UniProt Q9Y5N1); assay: Binding affinity to histamine H3 receptor at 10 uM; details: tested as the 11C-labelled form; in short: as §3
[46] = molecular target: Muscarinic acetylcholine receptor M2 (Homo sapiens) (UniProt P08172); assay: Binding affinity to muscarinic receptor M2 receptor at 10 uM; details: tested as the 11C-labelled form; in short: as §3
[47] = molecular target: Muscarinic acetylcholine receptor M5 (Homo sapiens) (UniProt P08912); assay: Binding affinity to muscarinic receptor M5 receptor at 10 uM; details: tested as the 11C-labelled form; in short: as §3
[48] = molecular target: Alpha-2A adrenergic receptor (Homo sapiens) (UniProt P08913); assay: Binding affinity to adrenergic alpha-2A at 10 uM; details: tested as the 11C-labelled form; in short: as §3
[49] = molecular target: Alpha-2B adrenergic receptor (Homo sapiens) (UniProt P18089); assay: Binding affinity to adrenergic alpha-2B at 10 uM; details: tested as the 11C-labelled form; in short: as §3
[50] = molecular target: Alpha-2C adrenergic receptor (Homo sapiens) (UniProt P18825); assay: Binding affinity to adrenergic alpha-2C at 10 uM; details: tested as the 11C-labelled form; in short: as §3
Sequence of Alpha-2C adrenergic receptor (Homo sapiens) (P18825 whole entry): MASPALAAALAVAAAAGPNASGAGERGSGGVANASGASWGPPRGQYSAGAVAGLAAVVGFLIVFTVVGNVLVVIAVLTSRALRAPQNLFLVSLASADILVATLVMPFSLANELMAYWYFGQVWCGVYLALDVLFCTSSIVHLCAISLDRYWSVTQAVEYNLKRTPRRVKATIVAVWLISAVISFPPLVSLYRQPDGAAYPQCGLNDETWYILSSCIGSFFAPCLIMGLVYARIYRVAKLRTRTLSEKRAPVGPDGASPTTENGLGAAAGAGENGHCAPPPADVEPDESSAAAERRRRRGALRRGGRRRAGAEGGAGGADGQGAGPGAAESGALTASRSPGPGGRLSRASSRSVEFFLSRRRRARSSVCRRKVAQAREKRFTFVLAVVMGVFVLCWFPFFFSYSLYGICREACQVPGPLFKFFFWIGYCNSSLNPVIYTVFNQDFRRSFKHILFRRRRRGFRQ

Sequence of Translocator protein (Rattus norvegicus, UniProt P16257) (P16257 whole entry, looked up): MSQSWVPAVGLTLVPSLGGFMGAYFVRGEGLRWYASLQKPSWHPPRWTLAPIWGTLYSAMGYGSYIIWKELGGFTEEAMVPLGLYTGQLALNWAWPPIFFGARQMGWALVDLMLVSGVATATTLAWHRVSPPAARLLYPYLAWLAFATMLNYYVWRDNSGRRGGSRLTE
Sequence of Translocator protein (Homo sapiens, UniProt P30536) (P30536 whole entry): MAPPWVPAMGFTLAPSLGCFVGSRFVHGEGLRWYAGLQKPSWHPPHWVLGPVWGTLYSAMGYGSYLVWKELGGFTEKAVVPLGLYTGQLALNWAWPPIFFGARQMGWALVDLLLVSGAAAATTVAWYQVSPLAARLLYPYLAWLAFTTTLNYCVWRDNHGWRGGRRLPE
Sequence of 5-hydroxytryptamine receptor 7 (Homo sapiens) (P34969 whole entry): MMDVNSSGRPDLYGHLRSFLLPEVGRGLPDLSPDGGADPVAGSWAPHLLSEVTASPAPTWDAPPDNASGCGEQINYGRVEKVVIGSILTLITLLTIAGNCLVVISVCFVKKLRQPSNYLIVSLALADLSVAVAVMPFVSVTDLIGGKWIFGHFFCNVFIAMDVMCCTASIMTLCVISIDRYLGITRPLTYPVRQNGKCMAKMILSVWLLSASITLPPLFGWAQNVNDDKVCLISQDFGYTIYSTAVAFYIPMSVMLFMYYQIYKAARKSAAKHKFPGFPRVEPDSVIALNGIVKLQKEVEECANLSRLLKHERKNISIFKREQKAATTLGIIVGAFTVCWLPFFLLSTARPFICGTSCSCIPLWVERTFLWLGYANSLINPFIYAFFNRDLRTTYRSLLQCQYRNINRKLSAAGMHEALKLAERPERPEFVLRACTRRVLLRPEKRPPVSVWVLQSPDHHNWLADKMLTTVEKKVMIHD
Sequence of Sodium-dependent noradrenaline transporter (Homo sapiens) (P23975 whole entry): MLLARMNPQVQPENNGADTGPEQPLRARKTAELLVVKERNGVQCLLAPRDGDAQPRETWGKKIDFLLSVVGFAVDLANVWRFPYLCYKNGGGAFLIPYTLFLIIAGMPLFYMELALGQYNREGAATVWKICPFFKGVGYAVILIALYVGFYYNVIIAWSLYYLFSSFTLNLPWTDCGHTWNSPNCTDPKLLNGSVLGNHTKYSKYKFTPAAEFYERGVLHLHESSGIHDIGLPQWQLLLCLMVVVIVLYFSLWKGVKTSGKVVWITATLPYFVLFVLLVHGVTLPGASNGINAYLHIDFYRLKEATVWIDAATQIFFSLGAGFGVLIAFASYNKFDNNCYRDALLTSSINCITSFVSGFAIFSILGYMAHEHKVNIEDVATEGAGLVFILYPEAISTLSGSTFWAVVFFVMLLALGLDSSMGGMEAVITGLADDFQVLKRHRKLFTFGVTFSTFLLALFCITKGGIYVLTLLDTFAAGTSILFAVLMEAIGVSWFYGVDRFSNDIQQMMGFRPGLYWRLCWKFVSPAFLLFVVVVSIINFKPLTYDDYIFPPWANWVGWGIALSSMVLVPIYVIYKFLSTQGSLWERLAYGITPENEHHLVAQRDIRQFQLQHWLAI
Sequence of 5-hydroxytryptamine receptor 2B (Homo sapiens) (P41595 whole entry): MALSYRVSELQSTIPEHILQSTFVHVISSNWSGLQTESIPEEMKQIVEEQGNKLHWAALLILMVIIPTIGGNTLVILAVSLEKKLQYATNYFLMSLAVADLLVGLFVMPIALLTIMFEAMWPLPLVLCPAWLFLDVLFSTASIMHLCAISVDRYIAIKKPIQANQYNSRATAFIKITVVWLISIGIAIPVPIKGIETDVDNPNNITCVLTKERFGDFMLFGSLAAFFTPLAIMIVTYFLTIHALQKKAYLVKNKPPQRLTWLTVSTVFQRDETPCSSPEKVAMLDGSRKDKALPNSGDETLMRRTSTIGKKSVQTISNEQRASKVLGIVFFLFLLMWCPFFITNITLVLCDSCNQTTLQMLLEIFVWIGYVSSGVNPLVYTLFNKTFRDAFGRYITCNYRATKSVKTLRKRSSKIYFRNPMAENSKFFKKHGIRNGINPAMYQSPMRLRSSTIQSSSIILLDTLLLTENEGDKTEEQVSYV
Sequence of Alpha-2A adrenergic receptor (Homo sapiens) (P08913 whole entry): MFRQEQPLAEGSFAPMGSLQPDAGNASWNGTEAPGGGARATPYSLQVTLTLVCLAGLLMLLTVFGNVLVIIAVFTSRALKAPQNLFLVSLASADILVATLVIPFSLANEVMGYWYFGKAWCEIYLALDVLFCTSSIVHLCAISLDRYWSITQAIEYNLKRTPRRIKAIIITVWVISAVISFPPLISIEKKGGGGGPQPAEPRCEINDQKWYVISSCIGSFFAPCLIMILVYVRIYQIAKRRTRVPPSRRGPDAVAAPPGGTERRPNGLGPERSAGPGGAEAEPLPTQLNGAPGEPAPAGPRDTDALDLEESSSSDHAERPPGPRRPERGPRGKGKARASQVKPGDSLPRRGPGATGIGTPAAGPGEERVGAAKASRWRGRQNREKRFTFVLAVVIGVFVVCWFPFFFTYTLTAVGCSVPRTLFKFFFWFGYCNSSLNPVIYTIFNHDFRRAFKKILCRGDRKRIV
Sequence of Alpha-1A adrenergic receptor (Homo sapiens) (P35348 whole entry): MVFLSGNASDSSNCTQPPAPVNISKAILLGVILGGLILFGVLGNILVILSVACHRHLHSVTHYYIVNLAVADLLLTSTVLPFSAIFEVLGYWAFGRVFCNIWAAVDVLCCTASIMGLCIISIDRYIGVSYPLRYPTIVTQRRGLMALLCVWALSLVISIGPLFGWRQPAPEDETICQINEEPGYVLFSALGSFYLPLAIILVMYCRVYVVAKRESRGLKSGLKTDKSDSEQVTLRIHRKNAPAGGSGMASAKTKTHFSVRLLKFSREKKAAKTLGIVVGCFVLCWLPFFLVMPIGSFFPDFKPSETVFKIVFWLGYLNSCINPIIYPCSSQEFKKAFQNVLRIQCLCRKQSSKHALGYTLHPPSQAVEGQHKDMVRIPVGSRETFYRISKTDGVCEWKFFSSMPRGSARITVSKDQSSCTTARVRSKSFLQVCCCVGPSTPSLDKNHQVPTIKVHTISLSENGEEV
Sequence of Histamine H1 receptor (Homo sapiens) (P35367 whole entry): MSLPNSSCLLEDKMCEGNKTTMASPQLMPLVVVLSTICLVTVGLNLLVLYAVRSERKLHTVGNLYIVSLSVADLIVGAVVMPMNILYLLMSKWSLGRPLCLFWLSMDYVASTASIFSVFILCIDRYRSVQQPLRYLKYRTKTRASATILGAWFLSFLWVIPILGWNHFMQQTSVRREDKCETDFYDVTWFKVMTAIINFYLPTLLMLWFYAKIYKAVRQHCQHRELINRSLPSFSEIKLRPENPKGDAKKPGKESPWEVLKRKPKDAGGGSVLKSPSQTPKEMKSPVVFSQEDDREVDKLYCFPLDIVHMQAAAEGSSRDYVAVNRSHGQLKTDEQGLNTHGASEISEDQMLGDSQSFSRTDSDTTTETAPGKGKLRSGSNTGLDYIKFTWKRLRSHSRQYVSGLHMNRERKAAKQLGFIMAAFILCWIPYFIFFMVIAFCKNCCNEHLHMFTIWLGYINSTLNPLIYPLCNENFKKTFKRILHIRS
Sequence of Muscarinic acetylcholine receptor M2 (Homo sapiens) (P08172 whole entry): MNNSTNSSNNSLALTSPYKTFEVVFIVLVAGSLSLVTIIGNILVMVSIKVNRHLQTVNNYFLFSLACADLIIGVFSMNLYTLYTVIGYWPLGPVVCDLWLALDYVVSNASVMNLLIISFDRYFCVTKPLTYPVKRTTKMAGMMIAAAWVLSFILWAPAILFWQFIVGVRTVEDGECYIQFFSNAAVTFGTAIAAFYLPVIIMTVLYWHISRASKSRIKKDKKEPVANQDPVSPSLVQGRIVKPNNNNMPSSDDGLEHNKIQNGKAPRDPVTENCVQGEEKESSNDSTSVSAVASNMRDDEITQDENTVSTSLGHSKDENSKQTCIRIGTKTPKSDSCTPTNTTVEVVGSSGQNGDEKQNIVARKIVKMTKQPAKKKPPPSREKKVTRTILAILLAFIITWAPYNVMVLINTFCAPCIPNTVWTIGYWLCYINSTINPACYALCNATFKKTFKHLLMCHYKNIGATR
Sequence of 5-hydroxytryptamine receptor 1A (Homo sapiens) (P08908 whole entry): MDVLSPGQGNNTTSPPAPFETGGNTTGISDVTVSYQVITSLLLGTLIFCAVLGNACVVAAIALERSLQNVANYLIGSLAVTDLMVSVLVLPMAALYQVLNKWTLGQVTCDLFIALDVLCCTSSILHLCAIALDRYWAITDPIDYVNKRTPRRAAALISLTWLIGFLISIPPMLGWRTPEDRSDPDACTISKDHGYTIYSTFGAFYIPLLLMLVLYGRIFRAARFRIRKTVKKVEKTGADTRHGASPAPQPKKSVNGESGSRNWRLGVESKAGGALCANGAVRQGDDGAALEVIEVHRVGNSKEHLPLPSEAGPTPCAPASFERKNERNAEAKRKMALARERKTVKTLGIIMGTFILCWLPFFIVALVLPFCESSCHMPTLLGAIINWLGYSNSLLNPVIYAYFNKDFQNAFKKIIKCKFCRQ

CC(=O)N(Cc1ccccc1C(=O)O[11CH3])c1ccccc1Oc1ccccc1
fraction unbound [1]: 0.0015
Drug uptake (Plasma [2]): 36.7%
Ki (Translocator protein [3]): 0.0978 nM
Ki [4]: 0.254 nM
Ki (Translocator protein [5]): 1.4 nM
remaining at 0.5 h [6]: 96.5%
remaining at 2.5 h [7]: 99.9%
Drug uptake (Plasma [8]): 3.4%
Drug uptake (Plasma [9]): 63.3%
logD [10]: 3.9

COc1ccc(O[11CH3])c(CN(C(C)=O)c2cc(F)ccc2Oc2ccccc2)c1
Ki (Translocator protein [3]): 0.0726 nM
Ki [4]: 0.23 nM
Ki (Translocator protein [5]): 0.242 nM

CC(=O)N(Cc1ccccc1O[11CH3])c1cnccc1Oc1ccccc1
fraction unbound [1]: 0.056
Drug uptake (Plasma [2]): 33.2%
Ki (Translocator protein [3]): 0.68 nM
Ki [4]: 0.944 nM
Ki [11]: 2200 nM
Ki (Translocator protein [5]): 2.47 nM
Ki [12]: > 10000 nM
Ki [13]: > 10000 nM
Ki [14]: > 10000 nM
Ki [15]: > 10000 nM
remaining at 0.5 h [6]: 95.8%
remaining at 2 h [16]: 99.8%
remaining at 2.5 h [7]: 99%
Drug uptake (Plasma [9]): 66.8%
Drug uptake (Plasma [17]): 4.2%
Drug uptake (Plasma [18]): 2.4%
Drug uptake (Rattus norvegicus): 0.39%
Drug uptake (Brain): 97.6%
logD [10]: 3.01

CC[C@H](C)N([11CH3])C(=O)c1cc2ccccc2c(-c2ccccc2Cl)n1
Ki [4]: 4.35 nM
logD [10]: 3.97

COc1ccccc1CN(C(C)=O)c1cnccc1Oc1ccccc1
Activity [19]: < 50%
Activity [20]: < 50%
Activity [21]: < 50%
Activity [22]: < 50%
Activity [23]: < 50%
Activity [24]: < 50%
Activity [25]: < 50%
Activity [26]: < 50%
Activity [27]: < 50%
Activity [28]: < 50%
Activity [29]: < 50%
Activity [30]: < 50%
Activity [31]: < 50%
Activity [32]: < 50%
Activity [33]: < 50%
Activity [34]: < 50%
Activity [35]: < 50%
Activity [36]: < 50%
Activity [37]: < 50%
Activity [38]: < 50%
Activity [39]: < 50%
Activity [40]: < 50%
Activity [41]: < 50%
Activity [42]: < 50%
Activity [43]: < 50%
Activity [44]: < 50%
Activity [45]: < 50%
Activity [46]: < 50%
Activity [47]: < 50%
Activity [48]: < 50%
Activity [49]: < 50%
Activity [50]: < 50%
